The EternaBench riboswitch data

Test system: MS2 coat protein
Experiment: apparent Kd, MS2 coat protein; higher = weaker binding; RNA-MaP array; FMN 200 µM where present
Procedure, shortened: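 Designs were transcribed by stalled E. coli RNA polymerase on Illumina sequencing-chip clusters. They were titrated with SNAP-549-labelled MS2 coat protein from 0.7 or 1.5 nM, doubling to 3 µM, without and then with constant ligand. Buffer: 100 mM Tris-HCl pH 7.5, 80 mM KCl, 4 mM MgCl2, BSA, DTT, yeast tRNA, Tween-20. Green signal was normalised to red-channel RNA signal and control-cluster median Fmax. Apparent Kd is the median of filtered per-cluster binding-curve fits.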

[1] = designed as: OFF switch for flavin mononucleotide, no ligand
[2] = ligand present: flavin mononucleotide, designed as: OFF switch for flavin mononucleotide
[3] = designed as: ON switch for flavin mononucleotide, no ligand
[4] = ligand present: flavin mononucleotide, designed as: ON switch for flavin mononucleotide

Sequence	apparent Kd [1] [nM]	apparent Kd [2] [nM]	apparent Kd [3] [nM]	apparent Kd [4] [nM]
UUUGUUUUGGUAGGAUAUACUUUUAUUUUCUCUUUCCUUACAUGAGGAUCACCCAUGUUUACAUUGUAGAAGGACCACUUUGUU	20.8	18.8		
UUUCCCUGUGUGAGGAUAUACUUGUUUGGGUUUUUGUAGAAGGCACAUGAGGAUCACCCAUGUACUCUGUCGUG	23.3	55.8		
AUAAAACAUGAGGAUCACCCAUGUCAGUUAUCAUGAGGAUAUCCGCCGACCCGGGCGUAAGGAGAAGGCAUAUAAU			39.3	20.1
UGUAUUAAUGGAGGAUAUCGAUAUCAAACAUGAGGAUCACCCAUGUUGAGGAUCACCCAUGUCCAUGAGAAGGCUGGCGUACUU			30.4	29.2
GUGUCUAACUAGAAGGCCGUAUGCAAAGCAUACGGAGGAUAUGGGUUCCGGAAACGGACAUGAGGAUCACCCAUGUGGCACAAA			94.3	13.4
GGGCCGGUGGAGAAGGAGCUUGCAAAACGCAUGCUAGGAUAUCCACAUGAGGAUCACCCAUGUGGGAAUAUCUGGUUUUCACAG	4.09	4.79		
AUUUUUUGUCAUGUACAUGAGGAACAUGAGGAUCACCCAUGUAGAAGGAAUUUUUUUAAGUUUAGUUAGGAUAUACAUAUAUUA	47.7	28.6		
ACAUGAGGAUCACCCAUGUAGAAUGAAGAAGGUAGUUACUUGAGACUCACCCAUGUACAUAGGACUAAGGAUAUUCUAAUAAUU			14.5	8.5
GAUUUACAUGAGGAUCACCCAUGUGAGGAUAUGGAAUGGCUCAUUGUCUGAUUUCCUUCUAGAAGGCACAUCUU	43.7	51		
AAAAAAAAAAGGCAGGAUAUCCAAAAAAAAACAUGAGGAUCACCCAUGUAAAAAAAAAAAAAAUGGGAGAAGGGCCAAAAAAAAAA			39.2	14.3
UUAUUUAGGUAGGAUAUCGAUACUAAUUACUAUCGAGAAGGGUCUACAUGAGGAUCACCCAUGUUAGCAUGUUU	27.2	25.5		
GGUGCAUGUGAGAAGGCGAUCAUGAAACAUGAUCGAGGAUAUCAUGUAAACAUGAGGAUCACCCAUGUAUGGGAAAAGUGCACC			97.9	10.1
GUAGUGUAGUGAGGAUAUACGAGAUCGAUAGAUCGGCGAUCCAAUAAUACAUGAGGAUCACCCAUGUAGAAGGCACUUCACUAC	7.26	98.8		
AGGUGACAUGAGGAUCACCCAUGUCAGGAUAUAUACACCGCCGGCGUGAAGCCGACGGAUAGAAGGGACAAAAU	16.6	21.6		
AAAAGACAUGAGGAUCACCCAUGUGAAAACAUACAAGGAUAUGUGUGGAAACCGUACUAUACAGAAGGUGUAUGUC			34.8	20
UUGUGAGAGCAGGAUAUCUUAUUUUUUUUUUGUGGAGAAGGGCUGACAUGAGGAUCACCCAUGUGGUCCUAGAU	28.4	33.5		
UAGUAUUAGCGAGGAUAUCGUAUGUUCAAUUUUUUAUAUUGUUUACAUGAGGAUCACCCAUGUUACGAGAAGGCGCAUGGGAUU			466	85.8
GCCAUCGCAUGAGGAUAUGCUCCGGUUUCCGGAGCAGAAGGCGUGUCAUAAGACAUGAGGAUCACCCAUGUAGUUAAGAUGGCA			246	10.6
CCUUUGAAGAUCCUAAAUUUCGACAUGAGGAUCACCCAUGUGCAGGAUAUCGUGCCAGUGAUGUACGAGAAGGGCAGACUCUGC	54.3	58		
AAGUCAGCAGGAUAUGCGAUGGUGUACUAGGUAGUUUGCCCACAUGAGGAUCACCCAUGUAGAAGGGCUGGCUA	14.7	21.4		
UUAUUUAUACAAGGAUAUCAAUUAUAUACACAUCCUACAUGAGGAUCACCCAUGUUUUAUUUUUUUGAGAAGGUGUAUUGUCGG			21.2	27.6
UGUAUGUAGGAGAAGGAGGACUUCAUGAGGAUCACCCAUGUGUUAGGACUUAGGAUAUCUGACGACAUGAGGAUCACCCAUGUG			537	355
GUACGGAAGGAGAAGGGCUAGGAGGUCCAGUUUAUGUGUGUUGCAACAUGAGGAUCACCCAUGUAGCAGGAUAUCCUUUGUACA	85.6	177		
GAUAAGGAAGGAUAUGUGGCCUUAUACAUGAGGAUCACCCAUGUUACGACAUACCACUACACAGAAGGUCUAUUAC	32.2	30.5		
GAGAGAGGGUGAGGAUAUUUAGUGAUAAUGAUAAAAGAAGGCACAGACAUGAGGAUCACCCAUGUGGGAAUAAUCCAGAGAGAG			305	288
AAAAGUUGAGGAUAUACAAAAUGAUUGCGAAAUCAAUUAAAACAUGAGGAUCACCCAUGUAGAAGGCGAUAAAA	31.1	25.9		
GGUACCAUCACAGGAUAUGCUUUUCUUUGGGAAGCAGAAGGGUGUAACAUGAGGAUCACCCAUGUGGUGCCAGGGCGCGAGCCC			205	15.4
AGUGCGUAUGUGAGGAUAUGCUGGUCCUUGGAUCGGCAGAAGGCACAUGAGGAUCACCCAUGUGGUGUCGUACU	381	20		

Sequence	apparent Kd [1] [nM]	apparent Kd [2] [nM]	apparent Kd [3] [nM]	apparent Kd [4] [nM]
CCGAUAAUGUAGGAUAUCGUAUCGGAGACGAUACGAGAAGGACAAACAUGAGGAUCACCCAUGUUCCUUAACGG	16.6	19.9		
GUCGUGUGAGGAUAUCUGAUGUCUAACUUCGGUUAGACAUCAGAGAAGGCACAUGAGGAUCACCCAUGUCCGAC	195	298		
GUCGUGUGAGGAUAUGCACGAGUGACAGGGAGGCUGUCACAGCAGAAGGUACAUGAGGAUCACCCAUGUGAAAU	29.1	24.2		
GUUCUGCCUCCUGCCGGAACAUGAGGAUCACCCAUGUUGCCUGAGGAUAUCCUAUGGCUCCCACAGGAGAAGGCAGGCAACAUA	86.2	371		
UUUUUGUCAGGAUAUGACUAGAUGCACGUUAGUGUAUUUACUUAGAAGGGACAUGAGGAUCACCCAUGUAUUCC	30.7	26.7		
CGCUACGUUUCGUAGCAGCUAGGUGAGGAUAUUCAAUUUUUCACAUGAGGAUCACCCAUGUAUGUGAAGAAGGCGCCUAGAAAG			11.8	5.64
CACAGGGAUUCAGGAUAUAUUAGCCGAGGCCGCGUAGAAGGGAAAUCCUGACAUGAGGAUCACCCAUGUCGACCCGCCUUCCAC			24.2	25.3
UAAGAGUGAGGAUAUACGUCGCUGGACCGGAUGGACGCAUGACAUGAGGAUCACCCAUGUAGAAGGCACAAAAC	20.2	25.5		
UCAUUUCUGUAAGGAUAUUUAAACAUGACGAUACAUGAGGAUCACCCAUGUAAAGAAGGUACAAAUACAUAUAAUGCAAUGUUC	7.55	7.39		
UUAUGUGGCGUAGGAUAUCAUUAGAUUUGUAAUUUAAUUGUAAUUUCCAUAUGAGAAGGACGUAUACAUGAGGAUCACCCAUGU	14.8	17.7		
GCCAGGAUGUAAGGAUAUGCUGAGGAAUACUCAGCAGAAGGUACAUGAGGAUCACCCAUGUAAUCCAAUAAUAAAUAACCUGGC	11.3	23.4		
AUACAAUUUCGAGGAUAUCGGUGAUAAAUAAUACGAGAAGGCGAUGAAAGAUAUAAUCCUAUUUACAUGAGGAUCACCCAUGUU			34.8	31.1
CUAAUGUGAGGAUAUGGUGUUGAUCGCAGGAAGGAGAUGCUCCAGAAGGCACAUGAGGAUCACCCAUGUAGUGA	70.5	36.7		
GACAUACAUGAGGAUCACCCAUGUUCAGGCGGACAAGGAUAUGUGUGGAAACCAUACUAUACAGAAGGUGUCUGUC			24.8	17.3
CUUUUGUGAGGAUAUCGGUAGUAAUACAAUAGUAUUACUACUGAGAAGGCACAUGAGGAUCACCCAUGUUCCUC	49.2	305		
UGUCGGAGCAGAGGAUAUACAUGAGGAUCACCCAUGUAAAUGGAAGAAGCCUGGAAACAGGCAAUGUAGAAGGCUGCUCCGACA	132	970		
UUUUACGAAGGAUAUACAUUUUUUUUAUUAUUUUCAUUAUUACAUGAGGAUCACCCAUGUAGAAGGUCGAUUUU	24.3	23.7		
AAUGCACAUGAGGAUCACCCAUGUAAGACAAAGACAGGAUAUGGGCCGCAUGGCUCUGGCCCAGAAGGGUCAGUCG			25	18.6
AAGUUUAACGAAGGAUAUGGUUACAUGAGGAUCACCCAUGUAAUGGUUGUGAUAUUGAUUAAGUUCCAGAAGGUCGUAUACAUA	109	301		
CUCAUGUUAGGAUAUGCGCUCAACGUAGUGGUCGAGCUCUAGCAGAAGGAACAUGAGGAUCACCCAUGUUUGCA	58.1	26.8		
GGUUGGCGAGGAUAUACAUGAGGAUCACCCAUGUGGUCCUGAGGCUGAUCAAGCCUAUGUAGAAGGCGCAAAUC	215	38.1		
GUCAGCUCGUCAGGAUAUACAUGAUAGAUCGAUUAAUUAAUUAAUUUAACAUGAGGAUCACCCAUGUAGAAGGGACGAGCUGAC	80.1	71.9		
UGAUCUUUUGUUAGGAUAUGCUGUUUUUUUUUACAGCAGAAGGGACAUGAGGAUCACCCAUGUCUUGUCAUAAA	11.3	18.6		
GUAGAGUAGUGAGGAUAUACGAGAUCGAUAGAUCGGCGAUCCAAUUAUACAUGAGGAUCACCCAUGUAGAAGGCACUUCUCUAC	12.6	116		
GCAAGAAUAGGAUAUACACCGUGUCAGCUUUUAUAUAUCGCACAUGAGGAUCACCCAUGUAGAAGGGUUCUCUG	420	353		
GUAGCUAUCGCAGGAUAUCCUCAGGCGAAAGCCACAUGAGGAUCACCCAUGUAAAUAAAGUAUUUGGAGAAGGGCGAUAGCUAC			710	36.1
UAGACAUGAGGAUCACCCAUGUACUGGAUUUCAACGCGAUCACAGGAUAUACGGGAUUCGUCCACGUAGAAGGGUGACAACGUC			143	35.1
